Measurements: ChEMBL document CHEMBL4152290, “1H-Benzo[d]imidazoles and 3,4-dihydroquinazolin-4-ones: Design, synthesis and antitubercular activity” (Eur J Med Chem, 2018)
In brackets after ≈: the same amount, converted by molar mass.

System: Mycobacterium tuberculosis
Test: Antitubercular activity against Mycobacterium tuberculosis H37Rv ATCC 27294 after 7 days by resazurin dye based assay
Assay type: functional
Conditions: H37Rv ATCC 27294, 168 h
In short: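 Resazurin microtiter MIC in 7H9 with 10% ADC. Two-fold dilutions from 1 mg/mL DMSO stocks span 25.0–0.05, 10.0–0.02 or 0.02–0.0004 µg/mL, with 2.5% DMSO final. Inoculum is bead-declumped culture grown in 7H9/10% OADC/0.05% Tween 80, diluted to OD600 0.006. Plates run 7 days at 37 °C, then 0.01% resazurin for 48 h. MIC is the lowest concentration preventing the blue-to-pink change. Three independent tests.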

Compound | MIC
O=C(CSc1nc2ccccc2[nH]1)Nc1ccc2c(c1)CCC2 | > 29.6 µM
O=C(CSc1nc2ccccc2[nH]1)NCc1ccccc1 | > 33.6 µM
O=C(CSc1nc(O)c2ccccc2n1)N1CCCCC1 | > 33 µM
O=C(CSc1nc(O)c2ccccc2n1)Nc1ccc(Br)cc1 | > 25.6 µM
CC1CCCCC1NC(=O)CSc1nc2ccccc2[nH]1 (stereo not drawn) | > 33 µM
O=C(CSc1nc(O)c2ccccc2n1)Nc1ccc([N+](=O)[O-])cc1 | > 28.1 µM
O=C(CSc1nc2ccccc2c(=O)[nH]1)NC1CCCC1 | 2.07 µM (≈ 0.628 µg/mL)
CN(C(=O)CSc1nc2ccccc2c(=O)[nH]1)C1CCCCC1 | > 75.4 µM
CCCCCc1ccc(NC(=O)CSc2nc3ccccc3c(=O)[nH]2)cc1 | 26.2 µM (≈ 10 µg/mL)
C[C@H]1CC[C@H](NC(=O)CSc2nc3ccccc3[nH]2)CC1 | 16.5 µM (≈ 5.01 µg/mL)
C[C@@H](NC(=O)CSc1nc2ccccc2c(=O)[nH]1)C1CCCCC1 | > 28.9 µM
Cc1ccc(NC(=O)CSc2nc3ccccc3c(=O)[nH]2)cc1 | > 30.7 µM
CCCCCc1ccc(NC(=O)CSc2nc3ccccc3[nH]2)cc1 | > 70.7 µM
CC1CCCC(NC(=O)CSc2nc3ccccc3[nH]2)C1 (stereo not drawn) | > 33 µM
O=C(CSc1nc2ccccc2[nH]1)NCC1CCCCC1 | 82.4 µM (≈ 25 µg/mL)
O=C(CSc1nc2ccccc2c(=O)[nH]1)NCc1ccccc1 | 4.8 µM (≈ 1.56 µg/mL)
CCCc1ccc(NC(=O)CSc2nc3ccccc3c(=O)[nH]2)cc1 | > 28.3 µM

Compound | MIC
O=C(CSc1nc2ccccc2c(=O)[nH]1)N[C@@H]1CCc2ccccc2C1 | 17.1 µM (≈ 6.25 µg/mL)
C[C@H](NC(=O)CSc1nc2ccccc2[nH]1)C1CCCCC1 | > 31.5 µM
O=C(CSc1nc2ccccc2c(=O)[nH]1)Nc1ccc2ccccc2c1 | > 27.7 µM
C[C@H](NC(=O)CSc1nc2ccccc2c(=O)[nH]1)C1CCCCC1 | > 28.9 µM
O=C(CSc1nc2ccccc2c(=O)[nH]1)Nc1ccc(I)cc1 | > 22.9 µM
O=C(CSc1nc2ccccc2c(=O)[nH]1)Nc1ccc(F)cc1 | > 30.4 µM
O=C(CSc1nc2ccccc2[nH]1)Nc1ccc2ccccc2c1 | > 75 µM
COc1ccccc1NC(=O)CSc1nc2ccccc2[nH]1 | > 31.9 µM
COc1ccc(NC(=O)CSc2nc3ccccc3c(=O)[nH]2)cc1 | > 29.3 µM
CCCCCCCc1ccc(NC(=O)CSc2nc3ccccc3[nH]2)cc1 | > 65.5 µM
O=C(CSc1nc2ccccc2[nH]1)NC1CCCCC1 | > 31.3 µM
CC1CCC(NC(=O)CSc2nc3ccccc3[nH]2)CC1 (stereo not drawn) | 41.2 µM (≈ 12.5 µg/mL)
O=C(CSc1nc2ccccc2c(=O)[nH]1)N[C@H]1CCc2ccccc2C1 | > 27.4 µM
O=C(CSc1nc2ccccc2c(=O)[nH]1)Nc1ccccc1 | > 32.1 µM
O=C(CSc1nc2ccccc2c(=O)[nH]1)Nc1ccc(Cl)cc1 | 28.9 µM (≈ 9.99 µg/mL)
NNC(=O)c1ccncc1 [ISONIAZID] | 2.9 µM (≈ 0.398 µg/mL)
